Measured values from ChEMBL document CHEMBL1157663, “Acyclic nucleoside phosphonates with 5-azacytosine base moiety substituted in C-6 position” (Bioorg Med Chem, 2010).
Converted amounts (≈) assume the structure as drawn. The source made the active and inactive calls. The calls are words filed in the database; no cut-off is given here.

Columns and labels:
[1] = Cytotoxicity against african green monkey Vero cells; type: cell-based; details: chlorocebus sabaeus
HEL = assay: Cytostatic activity against HEL cells; type: ADME, cell-based; details: human
CCRF-CEM = assay: Cytostatic activity against human CEM cells; type: cell-based
Vero = assay: Cytostatic activity against african green monkey Vero cells; type: ADME, cell-based; details: chlorocebus sabaeus
Human alphaherpesvirus 1 = assay: Antiviral activity against Herpes simplex virus 1 infected in HEL cells; type: functional, organism-based
Procedure, shortened: (§1)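 DNA-virus assay run in human embryonic lung (HEL) cell cultures.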

Human alphaherpesvirus 2 = assay: Antiviral activity against Herpes simplex virus 2 infected in HEL cells; type: functional, organism-based; procedure, shortened: as §1
[2] = test system: Human immunodeficiency virus 1; assay: Antiviral activity against HIV1 infected in human CEM cells; type: functional, organism-based; details: CCRF-CEM
Procedure, shortened: (§2)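 Retroviral assay (HIV-1, HIV-2) run in human T-lymphocyte CEM cells.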

[3] = test system: Human immunodeficiency virus 2; assay: Antiviral activity against HIV2 infected in human CEM cells; type: functional, organism-based; details: CCRF-CEM; procedure, shortened: as §2
Sindbis virus = assay: Antiviral activity against Sindbis virus infected in african green monkey Vero cells at 20 ug/ml; type: functional, organism-based
[4] = Cytotoxicity against HEL cells; type: cell-based; details: human
[5] = Cytotoxicity against human CEM cells; type: cell-based; details: CEM (CCRF-CEM) cells
Vaccinia virus = assay: Ratio of compound EC50 to HPMP-5-azaC EC50 for Vaccinia virus infected in HEL cells; type: functional, Orthopoxvirus vaccinia
Cowpox virus = assay: Ratio of compound EC50 to HPMP-5-azaC EC50 for Cowpox virus infected in HEL cells; type: functional
Human alphaherpesvirus 3 = assay: Antiviral activity against Varicella zoster virus infected in HEL cells; type: functional, organism-based; details: Human alphaherpesvirus 3, HEL; procedure, shortened: as §1
Human betaherpesvirus 5 = assay: Antiviral activity against Human cytomegalovirus infected in HEL cells; type: functional, organism-based; details: Human betaherpesvirus 5, HEL; procedure, shortened: as §1
Human betaherpesvirus 6 = assay: Antiviral activity against Human herpesvirus 6; type: functional, organism-based

SMILES	CC50 [1]	Activity (HEL)	Activity (CCRF-CEM)	Activity (Vero)	Activity (Human alphaherpesvirus 1)	Activity (Human alphaherpesvirus 2)	Activity [2]	Activity [3]	Activity (Sindbis virus)	CC50 [4]	CC50 [5]	Ratio EC50 (Vaccinia virus)	Ratio EC50 (Cowpox virus)	EC50 (Human alphaherpesvirus 1; Human alphaherpesvirus 1, HEL)	EC50 (Human alphaherpesvirus 2; Human alphaherpesvirus 2, HEL)	EC50 (Human alphaherpesvirus 3)	EC50 (Human betaherpesvirus 5)	EC50 (Human betaherpesvirus 6)
Cc1nc(N)n(C[C@@H](CO)OCP(=O)(O)OC(C)C)c(=O)n1	> 100 µg/mL	Non-toxic	Non-toxic	Non-toxic	inactive	inactive	inactive	inactive	Active	> 100 µg/mL	> 100 µg/mL	–	–	–	–	–	–	–
CCCCc1nc(N)nc(=O)n1C[C@@H](CO)OCP(=O)(O)O	> 100 µg/mL	Non-toxic	Non-toxic	Non-toxic	inactive	inactive	inactive	inactive	–	> 100 µg/mL	> 100 µg/mL	50	50	–	–	–	–	–
Nc1ncnc(=O)n1C[C@@H](CO)OCP(=O)(O)O	> 100 µg/mL	Non-toxic	Non-toxic	Non-toxic	inactive	inactive	inactive	inactive	–	> 100 µg/mL	> 100 µg/mL	–	–	–	–	–	–	–
Cc1nc(N)nc(=O)n1C[C@@H](CO)OCP(=O)(O)O	> 100 µg/mL	Non-toxic	Non-toxic	Non-toxic	inactive	inactive	inactive	inactive	–	> 100 µg/mL	> 100 µg/mL	50	50	–	–	–	–	–
CCc1nc(N)nc(=O)n1C[C@@H](CO)OCP(=O)(O)O	> 100 µg/mL	Non-toxic	Non-toxic	Non-toxic	inactive	inactive	inactive	inactive	–	> 100 µg/mL	> 100 µg/mL	50	50	–	–	–	–	–
CCCCCCCCCCCCCCCCOCCOP1(=O)CO[C@@H](Cn2cnc(N)nc2=O)CO1 (stereo not given in full)	> 100 µg/mL	Non-toxic	Non-toxic	Non-toxic	–	–	inactive	inactive	–	> 100 µg/mL	> 100 µg/mL	–	–	0.003 µg/mL (≈ 0.00565 µM)	0.003 µg/mL (≈ 0.00565 µM)	≤ 0.0008 µg/mL	≤ 0.00014 µg/mL	0.008 µg/mL (≈ 0.0151 µM)
Nc1nc(-c2ccccc2)n(C[C@@H](CO)OCP(=O)(O)O)c(=O)n1	> 100 µg/mL	Non-toxic	Non-toxic	Non-toxic	inactive	inactive	inactive	inactive	–	> 100 µg/mL	> 100 µg/mL	50	50	–	–	–	–	–
CCCc1nc(N)nc(=O)n1C[C@@H](CO)OCP(=O)(O)O	> 100 µg/mL	Non-toxic	Non-toxic	Non-toxic	inactive	inactive	inactive	inactive	–	> 100 µg/mL	> 100 µg/mL	50	50	–	–	–	–	–
Cc1nc(N)n(C[C@@H](CO)OCP(=O)(O)O)c(=O)n1	> 100 µg/mL	Non-toxic	Non-toxic	Non-toxic	inactive	inactive	inactive	inactive	inactive	> 100 µg/mL	> 100 µg/mL	–	–	–	–	–	–	–
